# Shown are actives, neighbours in structure and some others; about 5.4% of the full set was active somewhere.
# SKKanGAS inh = blocks kanamycin growth of S. pyogenes SKKanGAS strain; BacTiter-Glo, 6 h; inhibition, % at 7.5 µM; hit rate 1.3% among 300,000;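 active means mean replicate score, as percent of positive control median, at least 50; inconclusive means mean below 50 but one replicate at or above 50; inactive means mean and every replicate below 50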;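 further: strain carries kanamycin resistance gene driven by streptokinase promoter and grows in 40 µg/ml kanamycin; loss of luminescence reflects streptokinase promoter inhibition or plain growth inhibition; 0% = median of DMSO wells and 100% = positive control at its reference dose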
# T cruzi repl = T. cruzi replication inhibition. inhibition, % (no concentration beside the values). hit rate 1.4% among 300,000. AID 1885. T. cruzi beta-gal in NIH3T3, luminescence, 90 h;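 active means mean inhibition across valid replicates above about 55%, limit read from the data; inconclusive means mean below that limit but half or more replicates reach it; inactive means mean below it, under half of replicates reach it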;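 further: signal also drops with host cell toxicity which is not excluded here; 0% = plate median of DMSO wells and 100% = zero luminescence signal; higher percent means less beta-gal luminescence so fewer parasites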
#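 Read-out: Parasite load inhibition, % | Test system: Mouse NIH/3T3 fibroblasts infected with β-gal-expressing T. cruzi Tulahuen C4 | Amount: 5,000 cells/well | Medium: DMEM, 2% fetal bovine serum | Signal: GalScreen β-gal luminescence, detergent lysis, 60 min | Timing: 3 h attach, ≥90 h co-culture | Also added: Tulahuen C4 trypomastigotes, 5000/well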
# CSC inhib = cancer stem cell inhibition; hit rate 1.1% among 300,000; inhibition, % at 7.5 µM; cancer stem cell-like cells viability, luminescence; in the data active means inhibition above about 75%; inconclusive means no clear call, values can overlap the other calls; tested in HMLE shEcad cells
# aSyn UTR inh = MLPCN primary screen, SNCA 5' untranslated region; alpha-synuclein 5'UTR reporter, inhibitor activity; inhibition, % (tested at 7.5 µM); hit rate 0.82% among 300,000; in the data active means inhibition above about 60%; inconclusive means no clear call, values can overlap the other calls;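 further: H4 neuroglioblastoma cells stably carrying SNCA 5'UTR luciferase fusion; 0% = DMSO wells and 100% = positive control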
# Mdm2 MdmX PPI = disrupts the human Mdm2-MdmX interaction; O15151+Q00987; SaOS-2 split-luciferase Mdm2/MdmX complementation, luminescence; inhibition, % at 8 µM; hit rate 3% among 330,000; AID 485346;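 active means inhibition of at least 50% at 8 µM in the primary screen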
# Target sequence (O15151 whole entry, looked up): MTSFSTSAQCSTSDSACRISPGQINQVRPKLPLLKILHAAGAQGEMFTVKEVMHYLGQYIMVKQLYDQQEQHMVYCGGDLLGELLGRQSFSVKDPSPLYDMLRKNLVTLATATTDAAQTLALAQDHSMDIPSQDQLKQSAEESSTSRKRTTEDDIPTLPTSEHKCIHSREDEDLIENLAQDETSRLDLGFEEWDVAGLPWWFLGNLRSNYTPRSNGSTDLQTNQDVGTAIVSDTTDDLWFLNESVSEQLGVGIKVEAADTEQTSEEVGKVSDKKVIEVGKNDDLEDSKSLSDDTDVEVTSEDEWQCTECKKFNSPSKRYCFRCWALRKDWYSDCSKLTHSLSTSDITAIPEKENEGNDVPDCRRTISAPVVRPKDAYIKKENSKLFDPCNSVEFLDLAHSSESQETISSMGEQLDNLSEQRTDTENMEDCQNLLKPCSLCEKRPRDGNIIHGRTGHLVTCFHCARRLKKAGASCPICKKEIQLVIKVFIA
# Target sequence (Q00987 whole entry, looked up): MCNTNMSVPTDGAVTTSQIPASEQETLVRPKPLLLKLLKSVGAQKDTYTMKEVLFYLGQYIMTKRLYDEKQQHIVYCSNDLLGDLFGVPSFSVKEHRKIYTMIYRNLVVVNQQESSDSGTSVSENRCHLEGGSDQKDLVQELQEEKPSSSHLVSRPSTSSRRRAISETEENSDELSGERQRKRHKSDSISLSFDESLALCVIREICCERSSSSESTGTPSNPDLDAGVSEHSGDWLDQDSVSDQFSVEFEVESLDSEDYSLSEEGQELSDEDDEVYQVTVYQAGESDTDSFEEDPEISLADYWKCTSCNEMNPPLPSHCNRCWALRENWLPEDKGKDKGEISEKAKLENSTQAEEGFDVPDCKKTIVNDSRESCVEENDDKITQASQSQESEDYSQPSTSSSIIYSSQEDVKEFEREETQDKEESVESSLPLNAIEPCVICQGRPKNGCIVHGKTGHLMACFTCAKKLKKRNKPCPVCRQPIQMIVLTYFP
# * = called active by the depositor; ? = inconclusive; nt = no result given.
SMILES,SKKanGAS inh,T cruzi repl,CSC inhib,aSyn UTR inh,Mdm2 MdmX PPI
Cc1ccc(N(C(=O)c2snc(C(N)=O)c2N)C(C(=O)NCCC(C)C)c2ccco2)cc1 (centres undefined),-2,56*,-11,19,9
CN(CC(=O)Nc1ccc(F)c(F)c1F)c1cnccn1,-7,64*,-3,-13,20
COC(=O)c1nn(-c2ccc(C)cc2)c2nnc(Cc3ccccc3)c(=O)n12,-2,-4,-17,-11,5
CCSc1nnc(NC(=O)c2ccccn2)s1,68*,40,2,67*,-5
CCCOc1ccc(-c2nc(C#N)c(NCCCn3ccnc3)o2)cc1,11,43,45,-16,27
CCCCCCCCOC(=O)/C=C/c1c(C)[nH]c(=O)[nH]c1=O,64*,30,3,31,14
COc1ccc(OC)c(-c2nc(C(=O)NCC3CCCO3)cc3c2[nH]c2ccccc23)c1 (centres undefined),26,33,-14,9,34
CCC(=O)NC(=S)Nc1ccc(NC(=S)NC(=O)c2ccccc2)cc1,?,61*,nt,-104,nt
C[C@@H](CSc1ccc(Br)cc1)CN1CC[C@H](C(C)(C)C)CCC1=O,nt,nt,123*,nt,-2
C/C(=N\NC(=O)c1ccc(-c2ccccc2)cc1)C1C(=O)c2ccccc2C1=O,130*,?,67,-22,19
CC1CCN(S(=O)(=O)c2ccc(NC(=O)CN3CCN(C)CC3)cc2)CC1,-3,59*,26,0,8
Cc1ccc2nc(SCC(=O)Nc3ccc(F)cc3F)nc(=O)n2c1,-5,-6,-9,-15,-12
COc1ccc(NC2CCCN(C(=O)CCCn3cncn3)C2)cc1OC (centres undefined),0,-11,-10,-8,4
COc1ccccc1-c1nc(-c2ccccn2)no1,25,-10,45,77*,29
COc1cc(C(=O)Nc2cc3c4c(c2)CC(=O)N4CCC3)cc(OC)c1OC,-2,-5,-2,19,15
Cc1cc(C)c2nc(N(CCCN(C)C)C(=O)c3ccc(S(=O)(=O)N4CC(C)OC(C)C4)cc3)sc2c1 (centres undefined),-2,59*,0,-7,31
COc1ccc(NS(=O)(=O)c2ccc(C(=O)N(C)Cc3cccs3)cc2)cc1,nt,nt,nt,nt,21
Cc1c(C(=O)NCC2COc3ccccc3O2)oc2ccc(S(=O)(=O)N(C)C3CCCCC3)cc12 (centres undefined),13,75*,16,16,3
O=C(Nc1ccncc1)C1CCN(S(=O)(=O)c2cccc(C(F)(F)F)c2)CC1,nt,nt,nt,nt,27
CCOc1ccccc1OCCOc1cccc(C(F)(F)F)c1,23,5,9,-16,13
CCNCCNC(=O)c1c(O)c2ccccc2n(CC)c1=O,-2,5,-7,3,-42
CCOc1cccc2cc(C(=O)NCc3ccc(C)cc3)c(=N)oc12,12,13,-3,-13,32
Cc1ccc(S(=O)(=O)CCC(=O)c2cccc([N+](=O)[O-])c2)cc1,4,58*,13,-11,-1
CCN1CCN(Cc2ccc(C(=O)Nc3ccc(C)c(NCc4cnc(NC(=O)OC)cn4)c3)cc2C(F)(F)F)CC1,-1,-13,-13,12,-12
O=C(/C=C/Sc1ccccc1)c1ccc(Cl)cc1,0,43,102*,-4,40
SMILES,SKKanGAS inh,T cruzi repl,CSC inhib,aSyn UTR inh,Mdm2 MdmX PPI
CCN1CCN(Cc2c(C(=O)N/N=C(\C)c3ccc(Cl)c(Cl)c3)nnn2-c2nonc2N)CC1,-4,1,1,23,2
CCCCCCCC/C=C\CCCCCCCC(=O)NCCc1ccc(O)c(O)c1,nt,nt,100*,nt,48
COc1cc(OC)cc(-c2c(-c3cccs3)c3cc(-c4ccn[nH]4)ccc3n2C)c1,nt,nt,87*,nt,21
Cc1ccc(CN2CC(C(=O)Nc3nnc(SCc4c(Cl)cccc4Cl)s3)CC2=O)cc1 (centres undefined),79*,6,-2,5,44
COc1ccc(C)cc1S(=O)(=O)N1CCC(C(=O)NCCc2ccccc2)CC1,-15,7,-15,8,-1
Cc1onc(-c2ccccc2)c1CNC(=O)Nc1ccc(C(F)(F)F)cc1,3,56*,21,24,25
O=C(Nc1ccn(Cc2ccccc2F)n1)c1ccc(COc2ccccc2Cl)cc1,23,24,139*,-32,21
CCN(CC)CCN(C(=O)CCOc1ccccc1)c1nc2c(F)cc(F)cc2s1,-21,56*,3,-4,-7
CCn1ccc(C(=O)Nc2ccc3c(c2)CCC3)n1,-1,-2,5,-31,-96
CN1CCN(/C=N/c2sc3c(c2C#N)CCCCC3)CC1,-3,58*,18,-147,-101
Nc1nc(Nc2ccccc2)nc(NC2CCCCC2)c1[N+](=O)[O-],79*,-3,104*,35,27
COc1ccc(-n2c(SCC(=O)C(C)(C)C)nc3c(sc(=S)n3-c3ccccc3)c2=O)c(OC)c1,-6,60*,4,-28,13
O=C(Nc1nccs1)c1cc2c(s1)CCCCC2,77*,22,2,72*,33
CC(=O)c1cccc(CN2CCC(C(=O)Nc3ccc(Oc4cccnc4)cc3)CC2)c1,-15,10,14,15,28
Cc1nc(N)nc(-c2ccccc2O)n1,-3,-20,-4,-4,26
O=C(COc1ccc(F)cc1Cl)Nc1cc(S(=O)(=O)N2CCOCC2)ccc1N1CCCCC1,16,63*,-1,5,43
CCOC(=O)c1[nH]c2ccc(OC)cc2c1NC(=S)N1CCN(C(=O)OCC)CC1,-9,-6,-16,9,-3
Cc1ccc(NC(=O)NC2CCCCCCC2)cc1C,nt,nt,-9,nt,8
CN(Cc1nccn1C)C(=O)CC1C(=O)NCCN1Cc1ccc(F)cc1Cl (centres undefined),7,-16,-2,7,5
CCc1cccc(NC(=O)c2ccc(Br)o2)c1,-6,-7,nt,-116,-11
O=C1CN(C(=O)NCCC(=O)NC2CCCCC2)c2ccccc2N1,0,-1,-12,-1,17
CCOc1ccc(NC(=O)CN(C)C(=O)/C=C/c2ccco2)cc1OCC,nt,nt,-2,nt,-11
N#Cc1c(N2CCN(C(=O)c3ccco3)CC2)nc(-c2ccccc2)c2c1CCCC2,16,61*,43,34,26
Cc1ccccc1NC(=O)COC(=O)c1c[nH]c(=O)[nH]c1=O,-21,-8,-15,-5,-2
CC(C)(C)c1ccc(Oc2ccc(N)cn2)cc1,0,-1,42,87*,37
Oc1ccc(C[C@@H]2CNCCN2CC2CCCCC2)cc1,4,9,32,-21,19
